Assay results reported in article PMC9047252 (RSC Advances, 2020).

Experiments:
K562 cells [1] = assay: CCK-8 antiproliferative assay, K562; assay type: cell-based; conditions: Homo sapiens, K562, 72 h, read-out: IC50 K562
In short: (§1)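 Cells seeded at 2500–3000 per well and held at 37 °C for 24 h, then exposed in triplicate to a range of test compound concentrations for 72 h, with 0.1% DMSO as control. CCK-8 added and incubated 2 h at 37 °C, then absorbance read at 450 nm. IC50 calculated and given as mean ± SD from three independent experiments.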

K562/ADR cells [2] = assay: CCK-8 antiproliferative assay, K562/ADR; assay type: cell-based; conditions: Homo sapiens, 72 h, read-out: IC50 K562/ADR
In short: as §1

LO2 cells = assay: CCK-8 cytotoxicity assay, LO2; assay type: cell-based; conditions: Homo sapiens, L02, 72 h, read-out: IC50 LO2
In short: as §1

K562 cells [3] = assay: Intracellular NO, DAF-FM DA, K562; assay type: cell-based, human; conditions: 10c 1, 10, 100 μM, 3 and 7 100 μM, 3 h
In short: (§2)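 Cells exposed to 0.1% DMSO or test compound at 37 °C for 3 h. Harvested, PBS-washed, and loaded with DAF-FM DA (50 μmol L−1) in incubation buffer at 37 °C for 30 min. Washed again, then NO fluorescence read by fluorescence microscopy and microplate reader. Three independent experiments, mean ± SD; Student's t-test against control.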

K562/ADR cells [4] = assay: Intracellular NO, DAF-FM DA, K562/ADR; assay type: cell-based, human; conditions: 10c 1, 10, 100 μM, 3 and 7 100 μM, 3 h
In short: as §2

K562 cells [5] = assay: Western blot analysis, K562; assay type: cell-based, human; conditions: 10c 1, 5, 10 μM, 3 10 μM, 24 h
K562/ADR cells [6] = assay: Western blot analysis, K562/ADR; assay type: cell-based, human; conditions: 10c 1, 5, 10 μM, 3 10 μM, 24 h
HT-29 cells = conditions: read-out: IC50 in HT-29 cells; cited from earlier work

Q: Which IC50 (K562 cells [1]) does the source give for `C[C@H]1[C@H](OC(=O)CCC(=O)O)O[C@@H]2O[C@@]3(C)CC[C@H]4[C@H](C)CC[C@@H]1[C@@]24OO3` [compound 3, artesunate] here?
A: Its IC50 is 10.2 ± 0.135 µM.

Q: What about the IC50 (K562/ADR cells [2]) of the same molecule?
A: Its IC50 is 36.4 ± 2.9 µM.

Q: And the IC50 (LO2 cells)?
A: Its IC50 is 19.9 ± 0.331 µM.

Q: What about the “generation of intracellular NO” value (K562 cells [3]) of the same molecule?
A: Its value is “increased the intracellular NO levels”.

Q: And the “generation of intracellular NO” value (K562/ADR cells [4])?
A: Its value is “increased the intracellular NO levels”.

Q: What about the AKT phosphorylation (K562 cells [5]) of the same molecule?
A: Its AKT phosphorylation is “clearly reduced the levels of AKT phosphorylation”.

Q: What about the “AMPK and JNK phosphorylation” value (K562 cells [5]) of the same molecule?
A: The value was “up-regulated the levels of AMPK and JNK phosphorylation”.

Q: What about the AKT phosphorylation (K562/ADR cells [6]) of the same molecule?
A: The AKT phosphorylation was “clearly reduced the levels of AKT phosphorylation”.

Q: What about the “AMPK and JNK phosphorylation” value (K562/ADR cells [6]) of the same molecule?
A: The value was “up-regulated the levels of AMPK and JNK phosphorylation”.

Q: With `Oc1ccc(-c2cc(=S)ss2)cc1` [compound 4, 5-(4-hydroxyphenyl)-3H-1,2-dithiole-3-thione] as the molecule, how does the IC50 (K562 cells [1]) read?
A: The IC50 was > 200 µM.

Q: And the IC50 (K562/ADR cells [2])?
A: The IC50 was > 200 µM.

Q: What about the IC50 (LO2 cells) of the same molecule?
A: The IC50 was > 200 µM.

Q: What does the source list for `C[C@@H]1CC[C@H]2[C@@H](C)C(=O)O[C@@H]3O[C@@]4(C)CC[C@@H]1[C@]32OO4` [compound 1, Artemisinin]?
A: IC50 (K562 cells [1]): 11.1 ± 0.832 µM; IC50 (K562/ADR cells [2]): > 200 µM; IC50 (LO2 cells): 83.3 ± 1.99 µM

Q: Which results are given for `COC(=O)C[C@](O)(CCCC(C)(C)O)C(=O)O[C@@H]1C(OC)=C[C@]23CCCN2CCc2cc4c(cc2[C@H]13)OCO4` [HHT, homoharringtonine]?
A: IC50 (K562 cells [1]): 0.367 ± 0.011 µM; IC50 (K562/ADR cells [2]): 3.26 ± 0.082 µM; IC50 (LO2 cells): 0.915 ± 0.149 µM

Q: With `C[C@H]1[C@@H](O)O[C@@H]2O[C@@]3(C)CC[C@H]4[C@H](C)CC[C@@H]1[C@@]24OO3` [compound 2, dihydroartemisinin] as the molecule, how does the IC50 (K562 cells [1]) read?
A: Its IC50 is 8.67 ± 0.277 µM.

Q: What about the IC50 (K562/ADR cells [2]) of the same molecule?
A: The IC50 was 28.1 ± 1.09 µM.

Q: What about the IC50 (LO2 cells) of the same molecule?
A: Its IC50 is 19.9 ± 1.66 µM.

Q: For `O=C(CCCO[N+](=O)[O-])Oc1ccccc1C(=O)Oc1ccc(-c2cc(=S)ss2)cc1` [NOSH-1], which IC50 (HT-29 cells) is on record?
A: The IC50 was 0.048 µM.

Q: For `COc1cccc2c1C(=O)c1c(O)c3c(c(O)c1C2=O)C[C@@](O)(C(=O)CO)C[C@@H]3O[C@H]1C[C@H](N)[C@H](O)[C@H](C)O1` [ADR, adriamycin], which IC50 (K562 cells [1]) is on record?
A: The IC50 was 0.672 ± 0.056 µM.

Q: And the IC50 (K562/ADR cells [2])?
A: Its IC50 is 9.16 ± 0.658 µM.

Q: And the IC50 (LO2 cells)?
A: Its IC50 is 2.74 ± 0.123 µM.

Q: Which results are given for `O=[N+]([O-])O[C@@H]1CO[C@H]2[C@@H]1OC[C@@H]2O` [compound 7, isosorbide 5-mononitrate]?
A: IC50 (K562 cells [1]): > 200 µM; IC50 (K562/ADR cells [2]): > 200 µM; IC50 (LO2 cells): > 200 µM; generation of intracellular NO (K562 cells [3]): increased the intracellular NO levels; generation of intracellular NO (K562/ADR cells [4]): increased the intracellular NO levels
